ERp5 block: inhibitors of human ERp5; Q15084; ERp5 insulin aggregation, absorbance 650 nm, 90 min; inhibition, % at 9.99 µM; hit rate 0.05% among 350,000; AID 651711;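 active means mean replicate inhibition above about 25%, with every replicate also reaching it, limit read from the data, passing the limit was not always enough; inconclusive means only one of those two criteria met; inactive means neither criterion met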
Target sequence (Q15084 whole entry, looked up): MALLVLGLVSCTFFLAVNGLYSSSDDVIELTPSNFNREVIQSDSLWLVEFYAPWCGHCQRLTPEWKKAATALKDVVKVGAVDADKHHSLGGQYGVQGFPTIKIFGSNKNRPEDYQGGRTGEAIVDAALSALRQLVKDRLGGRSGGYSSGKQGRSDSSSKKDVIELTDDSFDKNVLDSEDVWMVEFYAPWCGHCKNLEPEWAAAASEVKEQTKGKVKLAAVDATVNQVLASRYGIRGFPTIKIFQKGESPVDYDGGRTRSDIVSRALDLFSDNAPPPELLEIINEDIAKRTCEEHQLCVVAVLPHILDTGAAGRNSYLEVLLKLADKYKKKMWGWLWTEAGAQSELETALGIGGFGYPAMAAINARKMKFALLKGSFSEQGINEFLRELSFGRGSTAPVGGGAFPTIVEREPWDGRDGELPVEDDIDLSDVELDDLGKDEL
FN deposit inh: fibronectin deposition inhibition. AH1F fibroblasts, Alexa488-fibronectin deposition fluorescence, overnight. inhibition, % at 12.6 µM. hit rate 0.086% among 350,000. AID 743247;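 active means mean inhibition across replicates of 30% or more, regardless of how many single replicates reach that level; inconclusive means mean under 30% yet at least half of replicates reach 30%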
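Assay system: AH1F fibroblast monolayer, labelled fibronectin deposition. Amount: 10000 cells per well. Also added: labelled fibronectin 24 nM. Compound: single-point pinned compound. Incubation: cell attachment 1 h, compound and FN exposure overnight. Detection: fluorescence after three HBSS washes, excitation 485 nm, emission 525 nm. Read-out: inhibition of fibronectin deposition signal.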
MLL AF4-AF9 inh: MLL-AF4/AF9 protein interaction inhibition; P42568; AlphaScreen, biotin-AF4 peptide binding to FLAG-AF9; inhibition, % at 10 µM; hit rate 0.47% among 350,000;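 active means every replicate reaching a set inhibition limit, whatever the replicate mean, cut at about 25% in these data; inconclusive means mean inhibition reaches that limit but some replicates miss it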
SIRT5 inh: sirtuin-5 (human) deacylase inhibition; Q9NXA8; Purified SirT5, succinyl-peptide AMC, trypsin-coupled fluorescence; inhibition, % at 15 µM; hit rate 1.1% among 330,000; AID 652115; in the data active means inhibition above about 15%; inconclusive means no clear call, values can overlap the other calls
PDI inh: inhibitors of human protein disulfide isomerase; P07237; AID 588391; inhibition, % at 10 µM; hit rate 0.052% among 350,000; PDI insulin aggregation turbidity, A650, 90 min;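 active means mean inhibition across replicates of 30% or more, whatever share of single replicates reach that level; inconclusive means mean inhibition below 30% while every single replicate reaches 30%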
A number is an active result; ! = not confirmed by another sample. Sampled rows, rich in hits. Any-hit rate of the full collection: about 1.3%.

What do the screens show for `Cc1ccc(NC(=O)n2ccc(-c3ccc(-n4ccnc4)cc3)n2)cc1`?
ERp5 block: inactive; FN deposit inh: inactive; MLL AF4-AF9 inh: inactive; SIRT5 inh: 17; PDI inh: inactive

What do the screens show for `COc1cc(O)c(C(CC(=O)N2CCCC(C)C2)c2ccc(N(C)C)cc2)c(OC)c1` (stereo unspecified)?
ERp5 block: inactive; FN deposit inh: inactive; MLL AF4-AF9 inh: inactive; PDI inh: inactive

How did CC(=O)Nc1ccc(S(=O)(=O)Nc2cccc(-n3cnnn3)c2)cc1 do in these assays?
ERp5 block: inactive; FN deposit inh: inactive; MLL AF4-AF9 inh: inactive; SIRT5 inh: inactive; PDI inh: inactive

What do the screens show for `O=C(CNc1ccc(Cl)cc1)c1ccc(Br)cc1`?
ERp5 block: inactive; FN deposit inh: inactive; MLL AF4-AF9 inh: inactive; SIRT5 inh: inactive; PDI inh: inactive

Results for CCOC(=O)c1cnc(-n2nc(C)cc2C)nc1NCc1ccc2c(c1)OCO2 ?
FN deposit inh: inactive; PDI inh: inactive

How did CN(C)S(=O)(=O)c1cccc(NC(=O)CCCSc2ccccc2)c1 do in these assays?
ERp5 block: inactive; FN deposit inh: inactive; MLL AF4-AF9 inh: inactive; SIRT5 inh: inactive; PDI inh: inactive

Results for Cc1ccc(-c2csc(NCCn3c(-c4ccncc4)nc4cc(C(F)(F)F)ccc43)n2)cc1 ?
ERp5 block: inactive; FN deposit inh: inactive; SIRT5 inh: 17.3; PDI inh: inactive

Results for CCOc1ccc(NC(=O)C2CCN(S(=O)(=O)c3c(C)n[nH]c3C)CC2)cc1 ?
PDI inh: inactive

Results for CC(=O)N1Cc2cc(C(=O)NCc3cc(F)cc(F)c3)nc(-c3cccc(C4=CCCC4)c3)c2[C@H]1CCO ?
ERp5 block: inactive; MLL AF4-AF9 inh: inactive; SIRT5 inh: 15.0

What do the screens show for `Cc1ccc(CS(=O)Cc2ccc(C(=O)NCc3ccccc3)o2)cc1` (stereo unspecified)?
ERp5 block: inactive; FN deposit inh: inactive; MLL AF4-AF9 inh: inactive; SIRT5 inh: inactive; PDI inh: inactive

Results for CCOC(=O)C1=C[C@@H](c2ccccc2)N(S(=O)(=O)c2ccc(C)cc2)[C@H]1c1ccccc1Cl ?
ERp5 block: inactive; FN deposit inh: inactive; MLL AF4-AF9 inh: inactive; SIRT5 inh: 23

How did c1ccc2c(NCCc3c[nH]c4ccccc34)c3ccccc3nc2c1 do in these assays?
ERp5 block: inactive; FN deposit inh: inactive; MLL AF4-AF9 inh: 43.7; SIRT5 inh: inactive; PDI inh: inactive

How did CC1(C)Cc2c(C#N)c(SCC(=O)c3ccccc3)nc(N3CCOCC3)c2CS1 do in these assays?
FN deposit inh: 48.2; PDI inh: inactive

How did CCN(CC)CC#CCC(O)(c1ccccc1)C1CCCC1 (stereo unspecified) do in these assays?
ERp5 block: inactive; MLL AF4-AF9 inh: inactive; SIRT5 inh: 18; PDI inh: inactive

Results for COc1cccc(/C=N/NC(=O)CCCC(=O)NC2CCCCC2)c1 ?
FN deposit inh: inactive; PDI inh: inactive

Results for O=C(NCCc1ccccc1)C1CCN(C2CCN(C(=O)CC3=CCCCC3)CC2)CC1 ?
ERp5 block: inactive; FN deposit inh: inactive; MLL AF4-AF9 inh: inactive; SIRT5 inh: inactive; PDI inh: inactive

What do the screens show for `C[C@@H]1CN([C@H](C)CO)C(=O)c2cc(NS(=O)(=O)c3ccc(Cl)cc3)ccc2O[C@@H](C)CCCCO[C@@H]1CN(C)Cc1ccccc1`?
ERp5 block: inactive; FN deposit inh: inactive; MLL AF4-AF9 inh: inactive; SIRT5 inh: 20.8

What do the screens show for `COc1ccccc1NC(=O)c1cnc2c(-c3ccccc3)c(C)nn2c1C`?
ERp5 block: inactive; FN deposit inh: inactive; MLL AF4-AF9 inh: inactive; SIRT5 inh: inactive; PDI inh: inactive

What do the screens show for `CC1CCCN(C2=C(NS(=O)(=O)c3ccc(Br)cc3)C(=O)c3ccccc3C2=O)C1` (stereo unspecified)?
ERp5 block: inactive; FN deposit inh: inactive; MLL AF4-AF9 inh: inactive; SIRT5 inh: inactive; PDI inh: inactive

Results for CCOC(=O)N1CCN(S(=O)(=O)c2ccc(C(=O)N(CCCN(C)C)c3nc4c(C)c(C)ccc4s3)cc2)CC1 ?
ERp5 block: inactive; FN deposit inh: inactive; MLL AF4-AF9 inh: 26; SIRT5 inh: inactive; PDI inh: inactive

Results for COc1ccccc1NC(=O)N1CCCCN2[C@H](CO)[C@@H](c3ccc(C#CC4CCCC4)cc3)[C@H]2C1 ?
ERp5 block: inactive; MLL AF4-AF9 inh: inactive; SIRT5 inh: inactive

Results for COC(=O)[C@]12C[C@H](CC(=O)NCc3cccs3)C(=O)N(CCC3=CCCCC3)C1=C[C@H](COCc1ccccc1)O[C@@H]2C ?
ERp5 block: inactive; FN deposit inh: inactive; MLL AF4-AF9 inh: inactive

What do the screens show for `C=C1C(=O)C23CCC4C(C)(C(=O)OC)CCCC4(C)C2CCC1(O)C3` (stereo unspecified)?
ERp5 block: inactive; FN deposit inh: 37; MLL AF4-AF9 inh: inactive; PDI inh: inactive

What do the screens show for `N#C[C@H]1[C@H](c2ccc(C#Cc3cccc(F)c3)cc2)[C@@H](CO)N1C(=O)C1CC1`?
ERp5 block: inactive; FN deposit inh: inactive; MLL AF4-AF9 inh: inactive; SIRT5 inh: inactive

What do the screens show for `Cc1ccc(/C=N/NC(=O)c2ccc(NC(=O)c3ccccc3Cl)cc2)o1`?
ERp5 block: inactive; FN deposit inh: inactive; MLL AF4-AF9 inh: inactive; SIRT5 inh: inactive; PDI inh: inactive

Results for Cc1csc(N2CCc3ccccc32)n1 ?
FN deposit inh: inactive; PDI inh: inactive

What do the screens show for `CC(=O)N1CCC2(CC1)C/C(=N\NC(=S)Nc1ccccc1F)c1cc(O)ccc1O2`?
ERp5 block: inactive; FN deposit inh: inactive; MLL AF4-AF9 inh: inactive; SIRT5 inh: inactive; PDI inh: inactive

What do the screens show for `CC(=O)c1cccc(NC(=O)CCCSc2ccccc2)c1`?
ERp5 block: inactive; FN deposit inh: inactive; MLL AF4-AF9 inh: inactive; SIRT5 inh: 16; PDI inh: inactive

How did C[C@@H]1CCCCO[C@H](CN(C)C(=O)Nc2ccc(F)cc2)[C@@H](C)CN([C@H](C)CO)C(=O)c2cc(NC(=O)Nc3ccc(F)cc3)ccc2O1 do in these assays?
ERp5 block: inactive; FN deposit inh: inactive; MLL AF4-AF9 inh: inactive; SIRT5 inh: 27

How did Cc1ccccc1-c1ccc2c(c1)O[C@@H](CN(C)C(=O)Nc1ccc(C(F)(F)F)cc1)[C@H](C)CN([C@@H](C)CO)S2(=O)=O do in these assays?
ERp5 block: inactive; FN deposit inh: inactive; MLL AF4-AF9 inh: inactive; SIRT5 inh: inactive; PDI inh: inactive

Results for OCCN1CCN(CC/C=C2/c3ccccc3Sc3ccc(Cl)cc32)CC1 ?
ERp5 block: inactive; FN deposit inh: inactive; MLL AF4-AF9 inh: inconclusive; SIRT5 inh: inactive; PDI inh: inactive

How did Cc1ccc(S(=O)(=O)/N=C(/c2ccccc2)N(C)C)c(C)c1 do in these assays?
ERp5 block: inactive; FN deposit inh: inactive; MLL AF4-AF9 inh: inactive; SIRT5 inh: inactive; PDI inh: inactive

What do the screens show for `CC1CN(C(=O)/C(C#N)=C2\N=C(NC(=O)c3ccc(F)cc3)c3ccccc32)CC(C)O1` (stereo unspecified)?
ERp5 block: inactive; FN deposit inh: inactive; MLL AF4-AF9 inh: inactive; SIRT5 inh: inactive; PDI inh: inactive
